Results from ChEMBL document CHEMBL5653606 (J Pharmacol Exp Ther, 2011).
The source made the active and inactive calls.

Assays:
[1] = tested on: Mus musculus; assay: Antinociceptive activity in C57BL6/J mouse assessed as increase in tail-immersion latency at 10 mg/kg, ip administered for 30 mins; assay type: functional, organism-based
How it was run: (§1)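 Tetrad test in male C57BL6/J mice (7 weeks old; n = 8/group). Dosed i.p. at 10 ml/kg in 18:1:1 saline/Emulphor/ethanol, with a vehicle control group. Locomotive activity, thermal nociception (tail-immersion latency), catalepsy (60 s) and body temperature were assessed 30 min postdosing.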

[2] = tested on: Mus musculus; assay: Antinociceptive activity in C57BL6/J mouse assessed as reduction in locomotive activity at 10 mg/kg, ip administered for 30 mins; assay type: functional, organism-based; how it was run: as §1
[3] = tested on: Mus musculus; assay: Antinociceptive activity in C57BL6/J mouse assessed as increase in catalepsy at 10 mg/kg, ip administered for 30 mins; assay type: functional, organism-based; how it was run: as §1
[4] = tested on: Mus musculus; assay: Antinociceptive activity in C57BL6/J mouse assessed as increase in body temperature at 10 mg/kg, ip administered for 30 mins; assay type: functional, organism-based; how it was run: as §1
[5] = tested on: Rattus norvegicus; assay: Antihyperalgesic activity in MIA induced Sprague-Dawley rat assessed as effect on pain behaviour in contralateral knee joint at 0.3 to 3 mg/kg, po administered once daily for 3 consecutive days; assay type: functional, organism-based; conditions: dose 0.3-3 mg/kg, time 3.0 day
How it was run: (§2)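 Male Sprague-Dawley rats (220–270 g), isoflurane-anesthetized, given 2 mg MIA in 0.9% saline (50 μl) intra-articular into the knee. From day 14, oral dosing at 10 ml/kg once daily for 3 days in 4% 2-hydroxypropyl-β-cyclodextrin/1% ethanol in 0.01 M HCl. Celecoxib 30 mg/kg in 0.5% methylcellulose twice daily. Joint compression threshold by digital Randall-Selitto at 2 and 4 h postdose on days 1 and 3; n = 10/group.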

[6] = tested on: Rattus norvegicus; assay: Antihyperalgesic activity in MIA induced Sprague-Dawley rat assessed as increased joint compression thresholds at 30 mg/kg, po administered twice daily for 3 consecutive days measured after 2 to 4 hrs; assay type: functional, organism-based; conditions: time 3.0 day; how it was run: as §2
[7] = tested on: Mus musculus; assay: In vivo inhibition of rhodamine-azide tagged FAAH expressed in mouse brain at 10 mg/kg, ip administered for 2 hrs by CC-ABPP method based in-gel fluorescence scanning analysis; assay type: functional, organism-based
How it was run: (§3)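 Alkyne analog given at 10 mg/kg i.p. to FAAH(+/+) or FAAH(−/−) mice. Animals killed at 2 h. Brain or liver proteomes click-reacted with rhodamine-azide tag, then analyzed by in-gel fluorescence scanning.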

[8] = target: T1, Fatty-acid amide hydrolase 1 (Homo sapiens) (UniProt O00519); assay: Inhibition of FAAH (unknown origin) assessed as kinact/Ki ratio in presence of glutamate dehydrogenase by 384-well format microplate reader assay
T1 sequence (whole entry): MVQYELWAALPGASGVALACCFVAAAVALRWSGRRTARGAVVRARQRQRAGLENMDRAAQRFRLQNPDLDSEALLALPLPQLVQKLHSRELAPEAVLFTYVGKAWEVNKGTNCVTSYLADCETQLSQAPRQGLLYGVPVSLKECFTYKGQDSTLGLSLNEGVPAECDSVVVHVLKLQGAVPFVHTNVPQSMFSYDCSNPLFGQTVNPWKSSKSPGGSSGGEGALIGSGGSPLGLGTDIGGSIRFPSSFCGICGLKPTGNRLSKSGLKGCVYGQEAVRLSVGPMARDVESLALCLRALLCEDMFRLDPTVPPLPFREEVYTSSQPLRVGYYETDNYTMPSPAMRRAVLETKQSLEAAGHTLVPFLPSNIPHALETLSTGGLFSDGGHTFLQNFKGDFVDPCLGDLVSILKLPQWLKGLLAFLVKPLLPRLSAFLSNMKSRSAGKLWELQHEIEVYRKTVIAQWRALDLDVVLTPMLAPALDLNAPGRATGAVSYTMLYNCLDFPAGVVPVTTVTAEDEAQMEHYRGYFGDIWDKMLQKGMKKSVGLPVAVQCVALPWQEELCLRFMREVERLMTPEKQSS

[9] = tested on: Mus musculus; assay: In vivo inhibition of rhodamine-azide tagged FAAH expressed in mouse liver at 10 mg/kg, ip administered for 2 hrs by CC-ABPP method based in-gel fluorescence scanning analysis; assay type: functional, organism-based; how it was run: as §3
[10] = target: T1, Fatty-acid amide hydrolase 1 (Homo sapiens); assay: Inhibition of FAAH in human brain at 100 uM in presence of FP-rhodamine by competitive activity-based protein profiling method; assay type: tissue-based
How it was run: (§4)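 Competitive ABPP on human and mouse brain, liver and heart proteomes (membrane and soluble fractions), exposed to compound at 10 or 100 μM or to DMSO. Serine hydrolases were then labeled with FP-rhodamine. Gels were read by fluorescence scanning, and loss of band labeling (FAAH or other hydrolases by kDa) was judged.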

[11] = target: T2, Fatty-acid amide hydrolase 1 (Mus musculus) (UniProt O08914); assay: Inhibition of FAAH in mouse brain at 10 uM in presence of FP-rhodamine by competitive activity-based protein profiling method; assay type: tissue-based; how it was run: as §4
T2 sequence (whole entry): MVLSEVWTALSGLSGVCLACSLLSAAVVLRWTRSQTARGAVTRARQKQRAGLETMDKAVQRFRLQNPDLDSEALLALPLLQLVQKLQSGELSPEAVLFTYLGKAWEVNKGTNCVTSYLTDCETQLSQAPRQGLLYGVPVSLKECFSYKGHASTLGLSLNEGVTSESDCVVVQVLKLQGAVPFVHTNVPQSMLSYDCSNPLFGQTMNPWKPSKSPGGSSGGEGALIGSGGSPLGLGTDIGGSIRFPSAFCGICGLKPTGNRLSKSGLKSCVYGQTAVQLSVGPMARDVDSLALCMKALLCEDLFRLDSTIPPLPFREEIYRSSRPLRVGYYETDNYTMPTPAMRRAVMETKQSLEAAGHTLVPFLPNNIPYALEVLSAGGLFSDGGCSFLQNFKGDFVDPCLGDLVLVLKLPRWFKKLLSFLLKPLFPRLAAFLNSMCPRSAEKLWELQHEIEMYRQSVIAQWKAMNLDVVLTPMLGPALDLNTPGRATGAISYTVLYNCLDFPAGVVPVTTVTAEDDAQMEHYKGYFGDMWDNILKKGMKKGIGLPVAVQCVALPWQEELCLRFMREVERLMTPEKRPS

[12] = target: T1, Fatty-acid amide hydrolase 1 (Homo sapiens); assay: Inhibition of FAAH in human brain at 10 uM in presence of FP-rhodamine by competitive activity-based protein profiling method; assay type: tissue-based; how it was run: as §4
[13] = target: T2, Fatty-acid amide hydrolase 1 (Mus musculus); assay: Inhibition of FAAH in mouse brain at 100 uM in presence of FP-rhodamine by competitive activity-based protein profiling method; assay type: tissue-based; how it was run: as §4
[14] = target: T1, Fatty-acid amide hydrolase 1 (Homo sapiens); assay: Inhibition of human FAAH assessed as kinact/Ki ratio in presence of glutamate dehydrogenase by 384-well format microplate reader assay
How it was run: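 Glutamate dehydrogenase-coupled assay in 384-well format, 50 μl final volume. NAD⁺ formed from ammonia released by oleamide hydrolysis, followed at 340 nm.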

[15] = target: T3, Fatty-acid amide hydrolase 1 (Rattus norvegicus) (UniProt P97612); assay: Inhibition of rat FAAH assessed as kinact/Ki ratio in presence of glutamate dehydrogenase by 384-well format microplate reader assay
T3 sequence (whole entry): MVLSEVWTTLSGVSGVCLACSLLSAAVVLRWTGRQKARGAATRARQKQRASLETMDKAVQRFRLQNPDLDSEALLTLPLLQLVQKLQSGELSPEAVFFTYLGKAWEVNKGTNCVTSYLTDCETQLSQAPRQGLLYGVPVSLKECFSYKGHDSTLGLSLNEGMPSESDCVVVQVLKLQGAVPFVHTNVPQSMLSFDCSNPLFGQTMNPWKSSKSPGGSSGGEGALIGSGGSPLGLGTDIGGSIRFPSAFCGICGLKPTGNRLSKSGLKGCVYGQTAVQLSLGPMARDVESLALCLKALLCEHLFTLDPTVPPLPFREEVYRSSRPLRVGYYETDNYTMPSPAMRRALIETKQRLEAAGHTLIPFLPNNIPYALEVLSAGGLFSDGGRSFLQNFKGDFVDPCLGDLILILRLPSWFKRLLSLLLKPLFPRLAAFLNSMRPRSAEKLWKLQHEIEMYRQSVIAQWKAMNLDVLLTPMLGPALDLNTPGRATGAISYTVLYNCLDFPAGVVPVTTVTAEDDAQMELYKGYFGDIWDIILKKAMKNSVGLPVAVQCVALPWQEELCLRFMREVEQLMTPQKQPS
How it was run: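 Purified recombinant FAAH (>95% pure), human or rat. Glutamate dehydrogenase-coupled assay in 384-well format, 50 μl final volume. NAD⁺ formed from ammonia released by oleamide hydrolysis, followed at 340 nm.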

[16] = tested on: Rattus norvegicus; assay: Antihyperalgesic activity in CFA induced Sprague-Dawley rat assessed as partial reduction of mechanical allodynia at 3 mg/kg, ip by von frey test; assay type: functional, organism-based
How it was run: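 CFA (150 μl, 1 mg/ml in mineral oil) injected into the plantar hind paw of male Sprague-Dawley rats (200–250 g). On day 5, the CB1 or CB2 antagonist was given at 3 mg/kg i.p. 10 min before testing, alongside a 3 mg/kg p.o. dose of the FAAH inhibitor. Mechanical paw withdrawal thresholds were measured with Von Frey hairs; n = 8 rats/group.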

[17] = tested on: Mus musculus; assay: In vivo inhibition of rhodamine-azide tagged FAAH in FAAH knockout mouse liver at 10 mg/kg, ip administered for 2 hrs by CC-ABPP method based in-gel fluorescence scanning analysis; assay type: functional, organism-based; how it was run: as §3
[18] = target: T3, Fatty-acid amide hydrolase 1 (Rattus norvegicus); conditions: Sprague-Dawley, dose 10.0 mg/kg, route po
[19] = target: T3, Fatty-acid amide hydrolase 1 (Rattus norvegicus); conditions: Sprague-Dawley, dose 10.0 mg/kg, route po; remark: listed apart in the source
[20] = target: T3, Fatty-acid amide hydrolase 1 (Rattus norvegicus); conditions: Sprague-Dawley, dose 10.0 mg/kg, route po; remark: listed apart in the source
[21] = target: T3, Fatty-acid amide hydrolase 1 (Rattus norvegicus); conditions: Sprague-Dawley, dose 10.0 mg/kg, route po; remark: listed apart in the source
[22] = target: T3, Fatty-acid amide hydrolase 1 (Rattus norvegicus); conditions: Sprague-Dawley, dose 10.0 mg/kg, route po; remark: listed apart in the source
[23] = target: T3, Fatty-acid amide hydrolase 1 (Rattus norvegicus); conditions: Sprague-Dawley, dose 10.0 mg/kg, route po; remark: listed apart in the source
[24] = target: T3, Fatty-acid amide hydrolase 1 (Rattus norvegicus); conditions: Sprague-Dawley, dose 10.0 mg/kg, route po; remark: listed apart in the source

Cc1c(C(=O)c2cccc3ccccc23)c2cccc3c2n1[C@H](CN1CCOCC1)CO3
Activity [1]: Toxic | Activity [2]: Toxic | Activity [3]: Toxic | Activity [4]: Toxic

Cc1ccc(-c2cc(C(F)(F)F)nn2-c2ccc(S(N)(=O)=O)cc2)cc1
Activity [5]: inactive | Activity [6]: Active

C#CCCCOc1ccc(Oc2cccc(C=C3CCN(C(=O)Nc4cccnn4)CC3)c2)nc1
inhibition [7]: Active | Ratio [8]: 11900 M⁻¹ s⁻¹ | inhibition [9]: Active

NC(=O)c1cccc(-c2cccc(OC(=O)NC3CCCCC3)c2)c1
inhibition [10]: Active | inhibition [11]: Active | inhibition [12]: Active | inhibition [13]: Active | Ratio [14]: 1590 M⁻¹ s⁻¹

O=C(Nc1ccccc1)N1CCC(Cc2cnc3ccccc3c2)CC1
Ratio [15]: 104 M⁻¹ s⁻¹

Cc1ccc(Cn2nc(C(=O)N[C@@H]3C(C)(C)[C@@H]4CC[C@@]3(C)C4)cc2-c2ccc(Cl)c(C)c2)cc1
Activity [16]: inactive

Cc1c(C(=O)NN2CCCCC2)nn(-c2ccc(Cl)cc2Cl)c1-c1ccc(Cl)cc1
Activity [16]: inactive

C#CCCCCCCCCCNC(=O)Oc1cccc(-c2cccc(C(N)=O)c2)c1
inhibition [17]: Active | inhibition [7]: Active | inhibition [9]: Active

COc1ccc2cc([C@H](C)C(=O)O)ccc2c1
inhibition [18]: inactive | inhibition [19]: inactive | inhibition [20]: inactive | inhibition [21]: inactive | inhibition [22]: inactive | inhibition [23]: inactive | inhibition [24]: inactive
